ChEMBL document CHEMBL1130008, “Structure-based design of a potent, selective, and irreversible inhibitor of the catalytic domain of the erbB receptor subfamily of protein tyrosine kinases” (J Med Chem, 1997)

Legend:
[1] = Affinity for mouse cyclic-AMP dependent Ser/Thr Kinase
[2] = biological target: Insulin receptor (Homo sapiens) (UniProt P06213); assay: Inhibition of human insulin receptor tyrosine kinase at 50 uM (no effect)
[3] = biological target: Fibroblast growth factor receptor (Homo sapiens) (UniProt P22607+P11362+P22455+P21802); assay: Inhibition of human fibroblast growth factor receptor (FGF) at 50 uM (no effect); format: protein assay
[4] = biological target: Platelet-derived growth factor receptor beta (Homo sapiens) (UniProt P09619); assay: Inhibition of human Platelet-derived growth factor receptor at 50 uM (no effect)
Chain of Platelet-derived growth factor receptor beta (Homo sapiens) (P09619 whole entry): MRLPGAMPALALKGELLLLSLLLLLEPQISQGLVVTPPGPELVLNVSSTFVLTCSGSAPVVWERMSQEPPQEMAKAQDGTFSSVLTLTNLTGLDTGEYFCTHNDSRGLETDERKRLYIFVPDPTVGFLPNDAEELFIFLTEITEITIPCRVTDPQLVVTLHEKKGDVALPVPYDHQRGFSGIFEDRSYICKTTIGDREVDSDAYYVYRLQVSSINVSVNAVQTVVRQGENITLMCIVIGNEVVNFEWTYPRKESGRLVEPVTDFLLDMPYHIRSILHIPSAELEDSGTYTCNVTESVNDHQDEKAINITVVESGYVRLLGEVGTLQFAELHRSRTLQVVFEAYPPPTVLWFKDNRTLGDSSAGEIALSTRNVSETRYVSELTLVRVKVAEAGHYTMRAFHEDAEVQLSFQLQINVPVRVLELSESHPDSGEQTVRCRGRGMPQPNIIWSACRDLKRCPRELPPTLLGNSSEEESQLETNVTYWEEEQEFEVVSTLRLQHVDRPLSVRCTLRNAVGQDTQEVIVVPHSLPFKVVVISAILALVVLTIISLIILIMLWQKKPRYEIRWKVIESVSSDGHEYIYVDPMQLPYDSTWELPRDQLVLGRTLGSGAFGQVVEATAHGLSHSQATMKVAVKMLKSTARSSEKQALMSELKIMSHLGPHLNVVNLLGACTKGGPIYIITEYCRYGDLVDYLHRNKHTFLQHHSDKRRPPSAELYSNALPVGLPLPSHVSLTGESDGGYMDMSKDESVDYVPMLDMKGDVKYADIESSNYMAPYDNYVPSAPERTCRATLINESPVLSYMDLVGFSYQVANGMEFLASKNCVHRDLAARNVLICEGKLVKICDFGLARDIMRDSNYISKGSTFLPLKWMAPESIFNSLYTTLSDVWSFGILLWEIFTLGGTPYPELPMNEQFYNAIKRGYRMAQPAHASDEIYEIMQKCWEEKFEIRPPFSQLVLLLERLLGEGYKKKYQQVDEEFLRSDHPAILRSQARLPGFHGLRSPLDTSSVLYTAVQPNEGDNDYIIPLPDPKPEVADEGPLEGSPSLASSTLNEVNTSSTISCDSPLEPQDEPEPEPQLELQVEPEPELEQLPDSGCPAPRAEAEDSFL

[5] = biological target: Receptor tyrosine-protein kinase erbB-2 (Homo sapiens, UniProt P04626); assay: Inhibition of human erbB-2 receptor tyrosine kinase
Chain of Receptor tyrosine-protein kinase erbB-2 (P04626 whole entry): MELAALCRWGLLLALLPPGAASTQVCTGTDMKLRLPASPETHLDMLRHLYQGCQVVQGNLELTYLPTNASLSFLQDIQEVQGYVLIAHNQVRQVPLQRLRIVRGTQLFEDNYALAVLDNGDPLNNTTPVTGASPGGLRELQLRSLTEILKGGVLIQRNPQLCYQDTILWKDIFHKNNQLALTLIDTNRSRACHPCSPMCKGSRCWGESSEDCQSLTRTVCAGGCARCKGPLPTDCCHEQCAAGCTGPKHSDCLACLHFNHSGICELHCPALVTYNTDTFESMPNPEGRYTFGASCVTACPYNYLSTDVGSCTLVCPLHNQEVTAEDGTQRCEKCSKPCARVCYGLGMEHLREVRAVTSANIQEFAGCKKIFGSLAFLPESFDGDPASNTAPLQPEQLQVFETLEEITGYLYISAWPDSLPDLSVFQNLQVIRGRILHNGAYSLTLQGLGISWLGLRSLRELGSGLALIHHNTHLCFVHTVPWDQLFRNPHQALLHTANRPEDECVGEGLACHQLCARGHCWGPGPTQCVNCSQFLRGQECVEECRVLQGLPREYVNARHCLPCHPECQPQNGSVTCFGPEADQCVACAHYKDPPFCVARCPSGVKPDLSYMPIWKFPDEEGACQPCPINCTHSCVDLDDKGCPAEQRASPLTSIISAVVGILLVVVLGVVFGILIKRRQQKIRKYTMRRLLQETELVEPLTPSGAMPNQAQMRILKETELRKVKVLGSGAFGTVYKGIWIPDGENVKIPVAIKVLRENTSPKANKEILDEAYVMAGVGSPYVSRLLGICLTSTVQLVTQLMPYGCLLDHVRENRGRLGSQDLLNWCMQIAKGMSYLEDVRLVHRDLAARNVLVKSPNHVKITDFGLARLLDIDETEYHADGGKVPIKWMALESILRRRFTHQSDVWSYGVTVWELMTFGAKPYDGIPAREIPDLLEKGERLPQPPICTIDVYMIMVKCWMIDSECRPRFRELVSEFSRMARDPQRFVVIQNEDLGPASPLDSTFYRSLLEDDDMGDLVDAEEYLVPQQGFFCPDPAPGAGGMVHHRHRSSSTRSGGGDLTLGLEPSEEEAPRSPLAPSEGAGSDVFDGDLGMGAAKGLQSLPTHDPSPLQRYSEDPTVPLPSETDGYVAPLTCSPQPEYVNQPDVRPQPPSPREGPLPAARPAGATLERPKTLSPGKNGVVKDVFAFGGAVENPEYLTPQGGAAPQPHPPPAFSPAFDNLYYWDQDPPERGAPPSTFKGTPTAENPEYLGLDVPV

[6] = biological target: T1, Epidermal growth factor receptor (Homo sapiens, UniProt P00533); assay: Inhibition of erbB-1 receptor tyrosine kinase from A431 human epidermoid carcinoma cells; format: cell-based, A-431
Summary of the method: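 Full-length erbB-1 purified from A431 cell lysate by anti-EGF-receptor antibody affinity resin and eluted with EGF. Run at 25 °C for 10 min, stopped with TCA, precipitate counted by scintillation.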

[7] = biological target: T1, Epidermal growth factor receptor; assay: (§1) Rate constant for inactivation of erbB-1 receptor of A431 human epidermoid carcinoma cells; format: cell-based; details: A-431
Summary of the method: (§2)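 A431 full-length erbB-1 preincubated with 0.1–25 µM nucleoside in kinase buffer lacking ATP for 1, 5, 15 or 30 min. 10 µM [32P]ATP then started a 10 min, 25 °C poly(Glu,Tyr) phosphorylation. Activity as % of control on semilog plots gave pseudo-first-order constants, fitted hyperbolically against concentration. Run in duplicate.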

[8] = biological target: T1, Epidermal growth factor receptor; assay: Second order rate constant for inactivation of erbB-1 receptor of A431 human epidermoid carcinoma cells; format: cell-based; details: A-431; summary of the method: as §2
[9] = biological target: T1, Epidermal growth factor receptor; assay: Saturation rate constant for complex formation with human erbB-1 receptor; summary of the method: as §2
[10] = biological target: T1, Epidermal growth factor receptor; assay: as §1; format: cell-based, A-431; summary of the method: as §2
[11] = biological target: T1, Epidermal growth factor receptor; assay: Inhibition of human erbB-1 receptor tyrosine kinase activity at 5 uM
Summary of the method: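 A431-derived full-length erbB-1 was preincubated with 5 µM nucleoside without ATP, then assayed with 10 µM [32P]ATP and poly(Glu,Tyr) at 25 °C for 10 min; a TCA-precipitate count gave the read-out. Reversibility was tested by treating with 1 mM dithiothreitol.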

[12] = biological target: T1, Epidermal growth factor receptor; assay: Half life for inactivation of erbB-1 receptor; summary of the method: as §2

Chain of Insulin receptor (Homo sapiens) (P06213 28-758 limits assumed): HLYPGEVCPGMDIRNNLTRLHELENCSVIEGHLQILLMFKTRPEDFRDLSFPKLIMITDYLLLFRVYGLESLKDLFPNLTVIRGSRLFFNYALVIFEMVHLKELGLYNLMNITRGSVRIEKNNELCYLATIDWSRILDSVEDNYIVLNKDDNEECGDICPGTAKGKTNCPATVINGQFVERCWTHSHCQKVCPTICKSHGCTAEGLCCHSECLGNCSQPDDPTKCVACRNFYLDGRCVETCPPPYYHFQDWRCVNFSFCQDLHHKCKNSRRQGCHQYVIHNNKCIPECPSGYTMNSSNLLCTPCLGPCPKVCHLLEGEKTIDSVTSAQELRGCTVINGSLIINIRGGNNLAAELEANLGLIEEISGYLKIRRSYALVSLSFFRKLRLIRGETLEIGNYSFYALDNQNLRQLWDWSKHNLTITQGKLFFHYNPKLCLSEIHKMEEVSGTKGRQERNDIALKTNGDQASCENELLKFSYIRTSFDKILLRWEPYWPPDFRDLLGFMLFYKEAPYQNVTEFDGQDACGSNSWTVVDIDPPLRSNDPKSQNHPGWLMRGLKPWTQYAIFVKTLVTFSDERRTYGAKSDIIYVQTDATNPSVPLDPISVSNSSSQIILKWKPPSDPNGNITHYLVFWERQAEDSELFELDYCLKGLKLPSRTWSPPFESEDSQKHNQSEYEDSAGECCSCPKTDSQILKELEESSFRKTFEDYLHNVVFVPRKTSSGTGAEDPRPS
Chain of Insulin receptor (Homo sapiens) (P06213 763-1382 limits assumed): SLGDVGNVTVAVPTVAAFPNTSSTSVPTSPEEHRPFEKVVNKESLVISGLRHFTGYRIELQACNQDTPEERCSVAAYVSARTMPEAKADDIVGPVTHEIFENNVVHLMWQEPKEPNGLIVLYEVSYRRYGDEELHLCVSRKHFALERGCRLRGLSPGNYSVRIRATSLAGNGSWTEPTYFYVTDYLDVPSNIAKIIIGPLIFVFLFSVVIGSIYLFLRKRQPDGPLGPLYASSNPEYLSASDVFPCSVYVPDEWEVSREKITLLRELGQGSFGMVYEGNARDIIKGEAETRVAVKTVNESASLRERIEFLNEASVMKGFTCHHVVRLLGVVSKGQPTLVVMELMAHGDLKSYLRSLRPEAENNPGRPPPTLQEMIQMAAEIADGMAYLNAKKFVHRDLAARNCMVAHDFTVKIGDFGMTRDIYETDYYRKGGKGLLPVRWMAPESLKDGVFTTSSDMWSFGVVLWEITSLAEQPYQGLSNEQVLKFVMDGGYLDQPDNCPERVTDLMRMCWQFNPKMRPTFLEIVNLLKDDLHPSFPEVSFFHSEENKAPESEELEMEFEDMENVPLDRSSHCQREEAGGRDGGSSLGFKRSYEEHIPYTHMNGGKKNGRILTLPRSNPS

Kd [1] [µM] | Concentration [2] [µM] | Concentration [3] [µM] | Concentration [4] [µM] | IC50 [5] [µM] | IC50 [6] [µM] | kmax [7] [s⁻¹] | kmax/KS [8] [M⁻¹ s⁻¹] | KS [9] [µM] | Kd [10] [µM] | inhibition [11] [%] | T1/2 [12] [min] | SMILES
35 | 50 | 50 | 50 | ~1600 | 195 |  |  |  |  |  |  | Nc1ncnc2c1ncn2[C@@H]1O[C@H](CO)[C@@H](O)[C@H]1O [ADENOSINE]
10 |  |  |  |  |  |  |  |  |  |  |  | Nc1ncnc2c1ncn2[C@@H]1O[C@H](COP(=O)(O)OP(=O)(O)O)[C@@H](O)[C@H]1O [ADENOSINE DIPHOSPHATE]
 | 50 | 50 | 50 | 45 |  | 0.0023 | 2000 | 1 | 1 | 70 | 5 | Nc1ncnc2c1ncn2[C@@H]1O[C@H](CO)[C@@H](O)[C@H]1S

SMILES | Kd [1] [µM] | Concentration [2] [µM] | Concentration [3] [µM] | Concentration [4] [µM] | IC50 [5] [µM] | IC50 [6] [µM] | kmax [7] [s⁻¹] | kmax/KS [8] [M⁻¹ s⁻¹] | KS [9] [µM] | Kd [10] [µM] | inhibition [11] [%] | T1/2 [12] [min]
Nc1ncnc2c1ncn2[C@@H]1O[C@H](COP(=O)(O)OP(=O)(O)OP(=O)(O)O)[C@@H](O)[C@H]1O [ADENOSINE TRIPHOSPHATE] | 10 |  |  |  |  |  |  |  |  |  |  | 
